# ChEMBL document CHEMBL4043160, “Facile alkylation of 4-nitrobenzotriazole and its platelet aggregation inhibitory activity” (Bioorg Med Chem, 2017)
# The source made the active and inactive calls. The calls are words filed in the database; no cut-off is given here.
# Target: P2Y purinoceptor 12 (Homo sapiens) (UniProt Q9H244)
# Test: Agonist activity at P2Y12 in human platelets assessed as effect on VASP phosphorylation at 200 uM by CY-QUANT VASP/P2Y12 ELISA method
# Method in brief: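 VASP phosphorylation read by CY-QUANT VASP/P2Y12 ELISA kit, run per manufacturer's instructions. Platelets were exposed to PGE1, and PGE1-induced phosphorylation was set as 100%. ADP served as the P2Y12 agonist reference. Compounds were tested at 200 µM together with ADP. Per se effect at 200 µM was checked with PGE1 alone, without ADP.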
# Sequence of P2Y purinoceptor 12 (Homo sapiens) (Q9H244 whole entry): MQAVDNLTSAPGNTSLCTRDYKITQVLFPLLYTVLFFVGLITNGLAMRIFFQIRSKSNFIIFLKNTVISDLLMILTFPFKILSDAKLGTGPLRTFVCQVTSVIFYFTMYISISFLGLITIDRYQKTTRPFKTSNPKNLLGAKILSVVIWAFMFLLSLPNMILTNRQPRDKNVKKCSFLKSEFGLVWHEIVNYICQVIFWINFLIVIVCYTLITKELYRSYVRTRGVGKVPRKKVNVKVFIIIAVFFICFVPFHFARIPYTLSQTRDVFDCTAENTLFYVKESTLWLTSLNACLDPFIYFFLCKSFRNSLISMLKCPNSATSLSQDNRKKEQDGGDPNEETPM
row,Compound,Activity
1,CCCCCCCn1nnc2c([N+](=O)[O-])cccc21,inactive
2,CCCCCCCn1nc2cccc([N+](=O)[O-])c2n1,inactive
3,CCCCCCCCn1nc2cccc([N+](=O)[O-])c2n1,inactive
4,Cn1nc2cccc([N+](=O)[O-])c2n1,inactive
5,CCCCCCn1nnc2c([N+](=O)[O-])cccc21,inactive
6,CCCCCCn1nc2cccc([N+](=O)[O-])c2n1,inactive
7,O=[N+]([O-])c1cccc2nn(Cc3ccccc3)nc12,inactive
8,O=[N+]([O-])c1cccc2c1nnn2CCCCl,inactive
9,CCCCn1nnc2c([N+](=O)[O-])cccc21,inactive
10,Cc1ccc(S(=O)(=O)n2nnc3c([N+](=O)[O-])cccc32)cc1,inactive
11,CCCn1nnc2c([N+](=O)[O-])cccc21,inactive
12,Cn1nnc2c([N+](=O)[O-])cccc21,inactive
13,CCCCCCCCn1nnc2c([N+](=O)[O-])cccc21,inactive
14,CCCCCn1nnc2c([N+](=O)[O-])cccc21,inactive
15,O=C(c1ccccc1)n1nnc2c([N+](=O)[O-])cccc21,inactive
16,O=[N+]([O-])c1cccc2c1nnn2Cc1ccccc1,inactive
17,CCCCCn1nc2cccc([N+](=O)[O-])c2n1,inactive
18,CCCCn1nc2cccc([N+](=O)[O-])c2n1,inactive
19,Cn1nnc2cccc([N+](=O)[O-])c21,inactive
20,CCn1nc2cccc([N+](=O)[O-])c2n1,inactive
21,CCn1nnc2c([N+](=O)[O-])cccc21,inactive
22,CCCn1nc2cccc([N+](=O)[O-])c2n1,inactive
23,O=[N+]([O-])c1cccc2nn(CCCCl)nc12,inactive
